# Target: not listed separately
# Test: Inhibition of NADH:ubiquinone oxidoreductase from house fly (Musca domestica) flight muscles
# Format: tissue-based, Muscle tissue
# In short: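 House fly flight-muscle complex I. Activity was measured as NADH oxidation, followed photometrically at 340 nm, with n-decylubiquinone as the electron acceptor.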
row,SMILES,IC50 [nM]
1,CC(C)(C)c1ccc(CSc2cc(=O)c3ccccc3o2)cc1,500
2,CC(C)(C)c1ccc(CSc2oc3ccccc3c(=O)c2Cl)cc1,6
3,CCc1c(SCc2ccc(C(C)(C)C)cc2)oc2ccccc2c1=O,> 200
4,Cc1c(S(=O)(=O)Cc2ccc(C(C)(C)C)cc2)oc2ccccc2c1=O,160

# The remaining lines, values ahead:
row,IC50 [nM],SMILES
1,10,Cc1c(SCCc2ccc(C(C)(C)C)cc2)oc2ccccc2c1=O
2,200,Cc1c(NCCc2ccc(C(C)(C)C)cc2)oc2ccccc2c1=O
3,8,Cc1c(SCc2ccc(C(C)(C)C)cc2)oc2ccccc2c1=O
4,20,Cc1c(NCc2ccc(C(C)(C)C)cc2)oc2ccccc2c1=O

# Tested on: Tetranychus urticae
# Test: Acaricidal activity of a compound (300 p.p.m.) was evaluated against Tetranychus urticae infected on bean plants
# Format: functional
row,SMILES,Activity [%]
1,CC(C)(C)c1ccc(CSc2cc(=O)c3ccccc3o2)cc1,0
2,Cc1c(SCCc2ccc(C(C)(C)C)cc2)oc2ccccc2c1=O,80
3,CC(C)(C)c1ccc(CSc2oc3ccccc3c(=O)c2Cl)cc1,50
4,CCc1c(SCc2ccc(C(C)(C)C)cc2)oc2ccccc2c1=O,0
5,Cc1c(NCCc2ccc(C(C)(C)C)cc2)oc2ccccc2c1=O,0
6,Cc1c(S(=O)(=O)Cc2ccc(C(C)(C)C)cc2)oc2ccccc2c1=O,0
7,Cc1c(SCc2ccc(C(C)(C)C)cc2)oc2ccccc2c1=O,100
8,Cc1c(NCc2ccc(C(C)(C)C)cc2)oc2ccccc2c1=O,0
